The source made the active and inactive calls. The calls are words filed in the database; no cut-off is given here.
Key:
[1] = Cytotoxicity against mouse RAW264.7 cells incubated for 48 to 72 hrs by absorbance based assay; assay type: toxicity, cell-based
In short: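 MTT read-out: macrophage cells plated at 1 × 10^4 cells per well in DMEM with 10% FBS, 37 °C, 5% CO2; treatment 48 h and 72 h; 2.5 mg ml−1 MTT 3 h, formazan dissolved in DMSO, OD 570 nm; doxorubicin 10 μM control.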

Staphylococcus aureus [2] = experiment: Bactericidal activity against Staphylococcus aureus ATCC 29213 assessed as reduction in bacterial count at 2 to 4 times MIC incubated for 2 hrs by time-kill assay
Staphylococcus aureus [3] = experiment: Bacteriostatic activity against Staphylococcus aureus ATCC 29213 assessed as reduction in bacterial count incubated for 2 to 24 hrs by time-kill assay; assay type: functional, organism-based; settings: time 2-24 hrs
Staphylococcus aureus [4] = experiment: Bactericidal activity against methicillin-resistant Staphylococcus aureus ATCC 15187 assessed as reduction in bacterial count at 2 times MIC measured after 8 to 10 hrs by time-kill assay; assay type: functional, organism-based; settings: time 8-10 hrs
Staphylococcus aureus [5] = experiment: Additive antibacterial activity against Staphylococcus aureus ATCC 29213 assessed as fractional inhibitory concentration index at 0.02 ug/ml incubated up to 24 hrs in presence of ciprofloxacin by checkerboard analysis; assay type: functional; settings: dose 0.02 µg/ml
In short: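 Checkerboard microdilution in cation-adjusted MHB, done per CLSI. The compound and partner antibiotic were dissolved in DMSO. The antibiotic was serially diluted across the plate and the compound was twofold serially diluted into the wells to make the combinations. Each well received 0.1 ml of inoculum, a 0.5 McFarland suspension (1.5 × 10^8 CFU ml−1) diluted 1:100 in MHB. Plates were incubated 24 h at 37 °C, then read with Alamar blue (0.04%). FIC index was calculated.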

[6] = Lipophilicity, logP of compound; assay type: physicochemical; settings: octanol/water
Staphylococcus aureus [7] = experiment: Bactericidal activity against methicillin-resistant Staphylococcus aureus ATCC 15187 assessed as reduction in bacterial count at 1 to 4 times MIC by time-kill assay; assay type: functional, organism-based; settings: time 2-24 hrs

Structure (SMILES): CCCc1nn(C)c2c(Nc3ccc(O)cc3)nc(-c3ccc([N+](=O)[O-])o3)nc12
- IC50 [1]: > 100 µg/mL
- Activity (Staphylococcus aureus [2]): Active
- Activity (Staphylococcus aureus [3]): Dose-dependent-effect
- Activity (Staphylococcus aureus [4]): Not active; Initial Killing Was Observed, But Exhibited Some Re-Growth After 8 To 10 Hrs
- fractional inhibitory concentration index (FICI) (Staphylococcus aureus [5]): 1
- logP [6]: 2.92
- Activity (Staphylococcus aureus [7]): Time-dependent-effect
